Results on 90 compounds are retold here after PubChem BioAssay AID624467 (The Scripps Research Institute Molecular Screening Center, 2012).

Hit rate of the full screen: of about 360,000 compounds, about 3,600 (1%) were called active.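 How the source made its calls: active means activation above the mean activation of all test compounds in the run plus 3 SD (cut at about 38% in these data); inactive means the rest.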 What follows is part of a selection rich in actives, with near analogues and random picks from the rest.

Chain of Trace amine-associated receptor 1 (Homo sapiens) (Q96RJ0 whole entry, looked up): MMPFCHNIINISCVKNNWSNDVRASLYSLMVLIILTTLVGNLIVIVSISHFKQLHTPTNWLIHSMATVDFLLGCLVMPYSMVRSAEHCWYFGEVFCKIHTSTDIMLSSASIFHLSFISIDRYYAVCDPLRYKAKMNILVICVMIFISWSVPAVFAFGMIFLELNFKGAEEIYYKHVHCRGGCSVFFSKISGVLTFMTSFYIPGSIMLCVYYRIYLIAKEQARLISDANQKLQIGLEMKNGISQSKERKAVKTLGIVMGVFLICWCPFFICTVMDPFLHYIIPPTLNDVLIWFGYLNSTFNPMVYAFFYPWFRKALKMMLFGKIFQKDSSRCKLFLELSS

This experiment addresses Trace amine-associated receptor 1 (Homo sapiens) (UniProt Q96RJ0). In words: human TAAR1 agonists, primary screen, Fluo-8 calcium fluorescence, CHO RD-HGA16 cells (AID 624467). Conditions: CHO RD-HGA16 TAAR1, Fluo-8 calcium fluorescence; at 3 µM; hits give high values; vehicle wells 0%, saturating PEA agonist 100%. The method in brief: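 Test system: RD-HGA16 (CHO) cells co-expressing Gα16 and hTAAR1; dosing: one-point dosing at 3 µM (nominal); timing: 17-24 h seeding, 75 min 37 °C dye, 30 min RT; signal: kinetic Fluo-8 calcium fluorescence; read-out basis: % activation relative to PEA EC100 response; controls: DMSO and PEA EC100; replicates: n 1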
On to `CC(=O)c1c(C)[nH]c(C(=O)OCC(=O)Nc2c(C)cccc2C)c1C`, for which the activation is 18.7% (inactive).
On to `C[C@H]1[C@H](c2ccccc2)Oc2cc(Br)ccc2S(=O)(=O)N1Cc1cccc(F)c1`, for which the activation was 2.18% (inactive).
In the case of `CC(C)(C)CC(=O)Nc1nnc(SCC(=O)NCc2cccs2)s1` it was 1.84% (inactive).
`c1ccc2c(c1)OCC(CNc1ncnc3nc[nH]c13)O2` (stereo not given): the activation is 225% (active).
Turning to `C=CCOc1ccc(C(=O)Nc2ccccc2C(=O)N2CCCC2)cc1`, the activation was -0.26% (inactive).
For `CC(C)OC(=O)c1cc(NC(=O)C2C3CCC(O3)C2C(=O)O)cc(C(=O)OC(C)C)c1` (stereo not given), the activation is -0.82% (inactive).
As for `CCCCOc1ccc(CON(C(C)=O)C(C)=O)cc1Cl`, the activation is -2.24% (inactive).
As for `COc1ccc(C2c3ccc(O)cc3Oc3ncn(CCCO)c(=N)c32)cc1OC` (stereo not given), the activation was 0.73% (inactive).
As for `c1ccc2c(CCN3CCNC[C@H]3Cc3cccc4ccccc34)cccc2c1`, the activation was 33.5% (inactive).
On to `CCOc1ccc(Cn2nnc(C(=O)Nc3ccc(OC)cc3OC)c2N)cc1`, for which the activation was 42.5% (active).
Take `O=[N+]([O-])c1ccccc1OCCCCN1CCCCC1`: the activation was 7.82% (inactive).
As for `CC(=O)c1ccc(N2CCN(C(=O)c3ccc(Cl)c(S(=O)(=O)NC4CC4)c3)CC2)c(F)c1`, the activation was 5.24% (inactive).
The same measure for `COc1ccc(Nc2ncc(F)c(N3CCOCC3)n2)cc1`: 6.99% (inactive).
As to `O=C(N[C@H](Cc1ccccc1)C(=O)N1CCCN(Cc2cccs2)CC1)[C@H]1O[C@@H](n2ccc(=O)[nH]c2=O)[C@H](O)[C@@H]1O`, the activation is 0.87% (inactive).
Regarding `O=C(Nc1ccc(S(=O)(=O)Nc2ncccn2)cc1)C12CC3CC(CC(C3)C1)C2`, the activation is 0.17% (inactive).
`O=C(CSCc1ccc(Br)cc1)Nc1ccc(S(=O)(=O)N2CCCCCC2)cc1`: the activation is 23.4% (inactive).
Regarding `COc1cc(NS(=O)(=O)c2ccc(NC(=S)NC(=O)c3ccccc3)cc2)nc(OC)n1`, the activation was -5.7% (inactive).
On to `Cc1cccc(C)c1NC(=O)N1CC(C)OC(C)C1` (stereo not given), for which the activation is 41.9% (active).
The same measure for `COCc1nc2ccccc2n1Cc1ccccc1Br`: 12.1% (inactive); for `O=C1CCC/C=C/C[C@@H](CC(=O)N(CCO)Cc2ccccc2)C(=O)NC[C@H](c2ccccc2)O1`: 5.38% (inactive).
As to `CCCCOc1ccc(CSC(=N)N)cc1[N+](=O)[O-]`, the activation is 68.2% (active).
Take `COc1ccc(N2C(=O)CC(Nc3ccc(F)cc3)C2=O)c([N+](=O)[O-])c1` (stereo not given): the activation was 2.14% (inactive).
Regarding `COc1ccc2cc(-c3[nH]ncc3CNCCn3nc(C)cc3C)ccc2c1`, the activation was 44% (active).
The same measure for `Cc1ccc(Cn2c(C)c(C(=O)NCc3ccccc3C(F)(F)F)sc2=O)cc1`: 0.22% (inactive); for `Cc1[nH]c2ccccc2c1CC(=O)Nc1ccc(Nc2cccnc2)c(-c2cccc(Cl)c2)c1`: 1.11% (inactive); for `Cc1cc(Br)cn2c(Cc3ccccc3C(F)(F)F)c(-c3ccc(C#N)cc3)nc12`: 0.31% (inactive).
With `Cc1ccccc1NC(=O)Cc1nc(COC(=O)c2ccc(C(F)(F)F)cc2)cs1`, the activation was 6.08% (inactive).
With `CN1CCCCC(NC(=O)C(C)(C)C)C1=O` (stereo not given), the activation was 3.02% (inactive).
As for `CCCn1c(O)c(CN2CCCC(C)C2)c(C)c(C#N)c1=O` (stereo not given), the activation was 96.4% (active).
For the compound `CC1CCCN(c2ccc(C(=O)NCCc3ccccc3)cn2)C1` (stereo not given), the activation was 41.2% (active).
`CC(=O)c1cccc(NC(=O)N2CCCC2C(=O)NCCc2ccccc2)c1` (stereo not given): the activation was 4.48% (inactive).
Regarding `O=C1CC(Sc2ncn[nH]2)C(=O)N1c1ccccc1` (stereo not given), the activation was 4.92% (inactive).
In the case of `Cc1nc(-c2ccc(Cl)cc2)sc1C1(C)CC(c2ccccc2F)=NO1` (stereo not given), the activation is -1.12% (inactive).
As for `O=C(CCC1CCCN(Cc2ccc(O)c(Cl)c2)C1)NCc1ccccc1F` (stereo not given), the activation was 5.41% (inactive).
Consider `CCCCCOc1ccc(CSC2=NCCN2)cc1[N+](=O)[O-]`, for which the activation is 40.3% (active).
`C=CCN=C1NC(c2cccc(C(F)(F)F)c2)C(C(=O)OC)=C(C)N1C` (stereo not given): the activation is -0.19% (inactive).
Regarding `CN(C)S(=O)(=O)c1cc(C(=O)Nc2ccn(C)n2)c(Cl)cc1Cl`, the activation is 2.93% (inactive).
Take `Cc1cccc(CCNS(=O)(=O)c2ccc3c(c2)NC(=O)CO3)c1`: the activation was 5.47% (inactive).
`Cc1ccccc1CN1C(=O)c2ccccc2Sc2ccc(C(=O)NCCCN3CCOCC3)cc21`: the activation was 40.1% (active).
Regarding `O=C(COC(=O)Cc1c[nH]c2ccccc12)NCCc1ccccc1`, the activation is 8.93% (inactive).
Consider `COC(=O)N1Cc2ccnnc2CC1c1ccccc1Br` (stereo not given), for which the activation is 0.4% (inactive).
In the case of `CCc1ccccc1S(=O)(=O)Cc1ccc(C(=O)NCCc2ccccc2)o1`, the activation was 50.3% (active).
With `CC(=O)N1C[C@@H](CO)[C@@H](N(C)C(=O)C(C)(C)C)C[C@H]1c1ccccc1Br`, the activation is 3.7% (inactive).
As to `C#CCOc1ccc(/C=C2/C(=O)ON=C2C)cc1OCC`, the activation is 26.1% (inactive).
On to `O=C(CC(O)(C(F)(F)F)C(F)(F)F)Nc1ccc(Cl)c(Cl)c1`, for which the activation is 12.3% (inactive).
Take `CCOc1ccc(Br)cc1S(=O)(=O)N1CCC(C(=O)O)CC1`: the activation was -0.19% (inactive).
Regarding `COc1ccccc1C(c1nnnn1C(C)(C)C)N1CCN(Cc2ccccc2)CC1` (stereo not given), the activation is 7.42% (inactive).
Consider `Cc1nc2c(OCc3ccc(Cl)cc3)cccn2c1N(C)Cc1cccs1`, for which the activation was 0.87% (inactive).
For `COc1ccc(OCC(O)CNC(=O)Nc2ccc(Cl)cc2)cc1` (stereo not given), the activation was 9.53% (inactive).
With `O=C(COC(=O)Cc1ccccc1F)NCCc1ccccc1`, the activation is 47.4% (active).
Consider `COc1ccc(C)cc1NC(=S)N1CCOCC1`, for which the activation is 0.86% (inactive).
The same measure for `CC(=O)c1c(N2CCN(c3ccc(F)cc3)CC2)nc(=S)n(-c2ccccc2)c1C`: -0.41% (inactive); for `CC[C@H](NC(=O)[C@H](Cc1ccccc1)NC(=O)[C@H]1O[C@@H](n2cnc3c(=O)[nH]c(N)nc32)[C@H](O)[C@@H]1O)c1ccccc1`: 12.6% (inactive).
In the case of `O=C(c1noc2c1CCCC2)N1CCc2ccccc2C1` it was 54.6% (active).
The same measure for `COc1ccc2nc3n(c(=O)c2c1)-c1ccc(Cl)cc1C(=O)NC3Cc1ccccc1` (stereo not given): 4.87% (inactive); for `COC(=O)C1=C(C(=O)OC)C2C=C(C(C)C)C1C(=O)C2(C)O` (stereo not given): 1.68% (inactive).
In the case of `Cc1onc(-c2ccccc2)c1C(=O)NNC(=S)NC(=O)c1ccc(F)cc1`, the activation is 112% (active).
In the case of `COC(=O)C1=C(C)N(Cc2cccc(C(F)(F)F)c2)C(=NCc2cccc(C(F)(F)F)c2)NC1c1ccccc1C(F)(F)F` (stereo not given) it was -0.1% (inactive).
On to `O=C(CN1CCc2ccccc21)NC(c1ccccc1)c1ccccc1`, for which the activation is -0.06% (inactive).
In the case of `CCOC(=O)c1c(N)c(C#N)nn1-c1ccccc1C(=O)OC` it was 1.23% (inactive); in that of `CCc1ccc2oc(-c3ccc(N)cc3)nc2c1`, 11.3% (inactive); in that of `O=C(NCCc1ccccc1)/C(=C\c1ccc([N+](=O)[O-])cc1)NC(=O)c1ccccc1`, 50.3% (active).
With `Cc1cc(OC(=O)NCCc2ccc(F)cc2)ccc1F`, the activation was 3.75% (inactive).
In the case of `COC(=O)c1ccc2nc(-c3cccc(Br)c3)c(Cc3ccccc3C(F)(F)F)n2c1`, the activation was 4.12% (inactive).
For the compound `CCOC(=O)C1=C(C(=O)OCC)C2N(Cc3ccc(C#N)cc3)c3ccccc3[C@@]23C[C@@H](C(=O)OC)N(S(=O)(=O)c2ccc(F)cc2)C3=N1` (stereo not given in full), the activation is -0.08% (inactive).
Turning to `OC(CNCCc1ccc(Cl)cc1Cl)COc1ccccc1` (stereo not given), the activation was 86% (active).
In the case of `N/C(=N\c1nc2ccccc2o1)NC(=O)C(Cc1ccccc1)N1C(=O)c2ccccc2C1=O` (stereo not given) it was -1.96% (inactive); in that of `Cc1ccc(C)c(CN2CCC(CNC(=O)C3CCCN(c4ncnc5c4nc4n5CCCCC4)C3)CC2)c1` (stereo not given), -0.04% (inactive).
For `O=C(COC(=O)c1cccc(Cl)c1)NC(=O)NCc1ccccc1`, the activation is 2.7% (inactive).
With `CN(c1cccc(NC(=O)c2ccc(CN3CCc4ccccc4C3)cc2)c1)S(C)(=O)=O`, the activation is 7.79% (inactive).
In the case of `CC(C)[C@@H](C)/C=C/[C@@H](C)[C@H]1CC[C@@H]2[C@]1(C)CCC1[C@]23C=C[C@]2(C[C@@H](O)CC[C@]12C)N(c1ccc([N+](=O)[O-])cn1)O3` (stereo not given in full), the activation is -0.81% (inactive).
With `COc1ccc(C(=O)NC(=S)NNC(=O)CCc2ccccc2)cc1`, the activation is 108% (active).
Consider `O=C1[C@@H](c2ccccc2)[C@@H](c2ccccc2)N1c1ccccc1`, for which the activation is 3.32% (inactive).
For the compound `CC(=O)NC1C(Oc2ccc(C)cc2)OC2COC(c3ccco3)OC2C1O` (stereo not given), the activation is 1.22% (inactive).
In the case of `CC1CCc2sc3nc(N4CCN(CCO)CC4)n4ncnc4c3c2C1` (stereo not given) it was 13.3% (inactive); in that of `O=C(COC(=O)CCc1c[nH]c2ccccc12)Nc1cccc(Cl)c1`, 3.56% (inactive); in that of `CCN(CC)C(=O)CCC(=O)Nc1ccc(C(=O)OC)cc1`, 4.26% (inactive).
Consider `CN(C)C(=O)N1CCN(C(=O)[C@@H](Cc2ccccc2)NC(=O)[C@H]2O[C@@H](n3ccc(N)nc3=O)[C@H](O)[C@@H]2O)CC1`, for which the activation was 1.21% (inactive).
The same measure for `C=CCNC(=O)COC(=O)CNC(=O)c1cc(Cl)cc([N+](=O)[O-])c1`: -0.52% (inactive); for `COc1ccc(C(CC(=O)N2CCN(c3ccccc3)CC2)c2c(O)cc(OC)cc2OC)cc1` (stereo not given): 2.38% (inactive); for `O=C1CCN(CCc2ccccc2)CCN1CCOc1ccccc1`: 19.8% (inactive).
Consider `CCCNC(=O)CCc1c(C)nc2c(c(C)nn2-c2ccccc2)c1C`, for which the activation is 1.73% (inactive).
For the compound `COCCCn1c(Cc2csc(Nc3cccc(Cl)c3)n2)nnc1SCC(=O)OC1CCCCC1`, the activation is 52.8% (active).
Turning to `O=C(Nc1ccccc1)c1ccc2nsnc2c1`, the activation was -0.47% (inactive).
Take `COc1cccc(N(CC(=O)N2CCc3ccccc3C2)S(C)(=O)=O)c1`: the activation is 47.3% (active).
With `CCc1ccc(C2=CC(=O)CC(C)(C)C2=O)cc1`, the activation was -1.42% (inactive).
In the case of `Cc1ccc(NC(=O)Cn2c(C)csc2=O)cc1`, the activation is 0.43% (inactive).
Turning to `CCOC(=O)C1=C(CC)Nc2ccccc2N=C1NC(=O)c1cccc(S(=O)(=O)N2CCCC2)c1`, the activation was 7.96% (inactive).
As to `CC1(C(=O)NS(=O)(=O)c2cccc(OC(F)F)c2)CCN1C(=O)COc1ccc(Cl)cc1` (stereo not given), the activation is 1.84% (inactive).
As to `CN(C)CCCNC(=S)N1CCN(c2nc(-c3ccccc3)cs2)CC1`, the activation was 3.41% (inactive).
